Results reported in ChEMBL document CHEMBL2203130, “Sulfanylphthalonitrile analogues as selective and potent inhibitors of monoamine oxidase B” (Bioorg Med Chem Lett, 2012).

Experiments:
[1] = species on record: Homo sapiens; assay: Selectivity index, ratio of IC50 for human recombinant MAOA to IC50 for human recombinant MAOB
In short: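 Ratio of IC50 for MAO-A to IC50 for MAO-B. Both IC50s from the kynuramine fluorescence assay: MAO-A with 45 µM kynuramine, MAO-B with 30 µM. Each run in triplicate.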

[2] = species on record: Homo sapiens; assay: Selectivity index, ratio of Ki for human recombinant MAOA to Ki for human recombinant MAOB
In short: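 Ki values derived from IC50s by the Cheng–Prusoff equation. MAO-A used [S] 45 µM and Km 16.1 µM; MAO-B used [S] 30 µM and Km 22.7 µM. Index is Ki(MAO-A)/Ki(MAO-B).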

[3] = target: T1, Amine oxidase [flavin-containing] B (Homo sapiens, UniProt P27338); assay: Inhibition of human recombinant MAOB expressed in insect cell microsomes using kynuramine as substrate after 20 mins by fluorescence spectrophotometric analysis; parameters: species or system Microsome
T1 sequence (P27338 whole entry): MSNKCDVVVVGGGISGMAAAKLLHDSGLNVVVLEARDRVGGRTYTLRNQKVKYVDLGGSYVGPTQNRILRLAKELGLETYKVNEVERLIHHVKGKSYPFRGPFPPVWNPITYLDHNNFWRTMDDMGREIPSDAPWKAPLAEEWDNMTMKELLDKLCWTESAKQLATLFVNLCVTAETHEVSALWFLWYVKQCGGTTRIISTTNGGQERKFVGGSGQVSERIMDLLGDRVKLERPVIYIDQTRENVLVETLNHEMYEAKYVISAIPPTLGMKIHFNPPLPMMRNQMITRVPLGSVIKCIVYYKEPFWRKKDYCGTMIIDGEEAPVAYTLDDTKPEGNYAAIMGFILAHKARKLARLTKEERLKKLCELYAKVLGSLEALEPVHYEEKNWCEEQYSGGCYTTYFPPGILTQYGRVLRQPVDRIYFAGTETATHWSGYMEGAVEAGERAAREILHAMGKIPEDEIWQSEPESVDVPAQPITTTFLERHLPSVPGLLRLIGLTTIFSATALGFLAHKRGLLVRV

[4] = target: T2, Amine oxidase [flavin-containing] A (Homo sapiens, UniProt P21397); assay: Inhibition of human recombinant MAOA expressed in insect cell microsomes using kynuramine as substrate after 20 mins by fluorescence spectrophotometric analysis; parameters: species or system Microsome
T2 sequence (P21397 whole entry): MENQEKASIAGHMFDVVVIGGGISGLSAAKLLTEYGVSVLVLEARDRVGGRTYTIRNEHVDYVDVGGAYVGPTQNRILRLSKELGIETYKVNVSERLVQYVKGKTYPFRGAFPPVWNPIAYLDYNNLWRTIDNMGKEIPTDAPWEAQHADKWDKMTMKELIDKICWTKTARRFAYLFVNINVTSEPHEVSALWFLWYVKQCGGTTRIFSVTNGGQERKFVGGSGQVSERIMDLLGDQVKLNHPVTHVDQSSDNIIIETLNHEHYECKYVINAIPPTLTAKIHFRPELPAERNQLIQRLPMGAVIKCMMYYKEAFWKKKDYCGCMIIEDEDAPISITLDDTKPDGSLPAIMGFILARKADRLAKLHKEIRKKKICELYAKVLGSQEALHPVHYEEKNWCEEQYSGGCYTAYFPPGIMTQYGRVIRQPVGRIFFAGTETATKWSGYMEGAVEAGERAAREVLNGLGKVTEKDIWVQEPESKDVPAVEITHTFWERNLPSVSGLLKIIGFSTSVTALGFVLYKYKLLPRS
In short: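 Recombinant human MAO-A at 0.0075 mg protein/mL, started with enzyme, in 100 mM potassium phosphate pH 7.4 made isotonic with KCl, 4% DMSO. Inhibitor 0.003–100 µM, kynuramine 45 µM final. 20 min at 37 °C, stopped with NaOH. 4-Hydroxyquinoline read by fluorescence against a calibration curve. IC50 from one-site competition fit, triplicate, mean ± SD.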

[5] = target: T1, Amine oxidase [flavin-containing] B; assay: Reversible inhibition of human recombinant MAOB expressed in insect cell microsomes using kynuramine as substrate assessed as residual activity at 100 times IC50 preincubated for 30 mins followed by 100 fold dilution measured after 20 mins by fluorescence spectrophotometric analysis relative to control; parameters: species or system Microsome
In short: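 Recombinant human MAO-B (0.75 mg/ml) preincubated 30 min at 37 °C with inhibitor at 0, 10 or 100 × IC50 in pH 7.4 isotonic potassium phosphate with 4% DMSO. Diluted 100-fold with kynuramine to 30 µM substrate and 0.0075 mg/mL enzyme. Then 20 min at 37 °C. Residual 4-hydroxyquinoline formation measured by fluorescence, relative to no-inhibitor control. (R)-deprenyl at 10 × IC50 run as comparator.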

[6] = target: T2, Amine oxidase [flavin-containing] A; assay: Ratio of compound IC50 to clorgyline IC50 for human recombinant MAOA

Row | SMILES | Ratio IC50 [1] | Ratio Ki [2] | IC50 [3] [nM] | IC50 [4] [nM] | Activity [5] [%] | Ratio IC50 [6]
1 | N#Cc1ccc(OCc2ccccc2)cc1C#N | 227 |  |  |  |  | 
2 | N#Cc1ccc(SCCc2ccccc2)cc1 | 30 | 18 | 1810 | 54300 |  | 
3 | COc1ccc(CSc2ccc(C#N)c(C#N)c2)cc1 | 1920 | 1180 | 67 | 129000 |  | 
4 | N#Cc1ccc(SCCc2ccccc2)cc1C#N | 58 | 35.5 | 124 | 7190 |  | 
5 | N#Cc1ccc(SCc2ccccc2)cc1 | 27 | 16 | 1580 | 42400 |  | 
6 | N#Cc1ccc(SCc2ccc(F)cc2)cc1 | 122 | 75 | 449 | 54700 |  | 
7 | N#Cc1ccc(SCc2ccccc2)cc1C#N | 54 | 33 | 167 | 9020 |  | 
8 | N#Cc1ccc(OCc2ccccc2)cc1 | 41 |  |  |  |  | 
9 | N#Cc1ccc(Sc2ccccc2)cc1C#N | 1.7 | 1 | 2130 | 3580 |  | 
10 | N#Cc1ccc(Sc2ccc(Br)cc2)cc1 | 13 | 8.2 | 637 | 8520 |  | 
11 | N#Cc1ccc(Sc2ccc(Cl)cc2)cc1C#N | 97 | 59.6 | 114 | 11100 |  | 
12 | CC(C)CCSc1ccc(C#N)c(C#N)c1 | 6 | 3.7 | 242 | 1450 |  | 
13 | N#Cc1ccc(Sc2ccccc2)cc1 | 3.3 | 2 | 11200 | 36900 |  | 
14 | N#Cc1ccc(SCc2ccc(Br)cc2)cc1C#N | 8720 | 5330 | 25 | 218000 | 48 | 
15 | N#Cc1ccc(SCc2ccc(Cl)cc2)cc1C#N | 45 | 27 | 14 | 623 |  | 240
16 | N#Cc1ccc(SC2CCCCC2)cc1C#N | 27 | 16.3 | 223 | 5960 |  | 
17 | N#Cc1ccc(OCc2ccc(Br)cc2)cc1C#N | 134 |  |  |  |  | 
18 | N#Cc1ccc(SCc2ccc(F)cc2)cc1C#N | 62 | 38 | 34 | 2100 |  | 
19 | N#Cc1ccc(SCc2ccc(Br)cc2)cc1 | 267 | 163 | 484 | 129000 |  | 
20 | COc1ccc(CSc2ccc(C#N)cc2)cc1 | 6.5 | 4 | 861 | 5590 |  | 
21 | N#Cc1ccc(Sc2ccc(Cl)cc2)cc1 | 4.3 | 2.6 | 4280 | 18200 |  | 
22 | N#Cc1ccc(SC2CCCCC2)cc1 | 2.1 | 1.3 | 4770 | 9870 |  | 
23 | N#Cc1ccc(SCc2ccc(Cl)cc2)cc1 | 38 | 23 | 531 | 20300 |  | 
24 | N#Cc1ccc(Sc2ccc(Br)cc2)cc1C#N | 240 | 147 | 79 | 19000 |  | 
25 | N#Cc1ccc(SC2CCCC2)cc1C#N | 3.1 | 1.9 | 887 | 2780 |  | 
